We go through six molecules from ChEMBL document CHEMBL1126618, “Epoxysuccinyl dipeptides as selective inhibitors of cathepsin B” (J Med Chem, 1993).

Data set [1] is described as follows: ratio of cathepsin B/papain. In short, it runs like this: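 Both enzymes were run in a continuous CbzPheArgMCA fluorescence assay in 50 mM phosphate, 200 mM NaCl, 5 mM EDTA and 10% acetonitrile. Recombinant rat cathepsin B was run at pH 6.0 with 0.5 mM DTT. Papain was run at pH 6.5. In each case kobs was followed until complete inactivation.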
The next data set addresses papain (Carica papaya) (UniProt P00784). Description: Second order rate constant for inactivation of papain. Conditions: in vitro.
A further data set is filed under the species Rattus norvegicus. Description: Second order rate constant for inactivation of rat cathepsin B. The settings on record: in vitro. In outline: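 Recombinant rat cathepsin B expressed in yeast, activated 15 min on ice in buffer containing 1 mM DTT. Continuous assay at pH 6.0: 50 mM phosphate, 200 mM NaCl, 5 mM EDTA, 10% v/v acetonitrile, 0.5 mM DTT. Substrate CbzPheArgMCA; fluorescence (ex 380, em 440 nm) followed until complete inactivation (typically 5–30 min) to obtain first-order kobs.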

Structures are written as SMILES.

Take `CCOC(=O)[C@H]1O[C@H]1C(=O)N[C@@H](CC(C)C)C(=O)N1CCC[C@H]1C(=O)O`: the Ratio in data set [1] amounted to 18. Also, the kinact/Ki came to 760 M⁻¹ s⁻¹ on papain (Carica papaya) and 13800 M⁻¹ s⁻¹ in the data set listed under Rattus norvegicus.
Take `CC(C)CNC(=O)[C@H]1O[C@H]1C(=O)N[C@@H](CC(C)C)C(=O)N1CCC[C@H]1C(=O)O`: the Ratio in data set [1] is recorded as 93. The results for the kinact/Ki on papain (Carica papaya) and in the data set listed under Rattus norvegicus were 558 M⁻¹ s⁻¹ and 52000 M⁻¹ s⁻¹, respectively.
Consider `CC(C)C[C@H](NC(=O)[C@@H]1O[C@@H]1C(=O)O)C(=O)N1CCC[C@H]1C(=O)OCc1ccccc1`, for which, in data set [1], the Ratio was determined as 0.05. The kinact/Ki at papain (Carica papaya) was determined as 176000 M⁻¹ s⁻¹; in the data set listed under Rattus norvegicus it was 8700 M⁻¹ s⁻¹.
For `CCOC(=O)[C@H]1O[C@H]1C(=O)N[C@@H](CC(C)C)C(=O)N1CCC[C@H]1C(=O)OCc1ccccc1` the same measures were 0.3, 110 M⁻¹ s⁻¹ and 30 M⁻¹ s⁻¹.
For `CC(C)CNC(=O)[C@H]1O[C@H]1C(=O)N[C@@H](CC(C)C)C(=O)N1CCC[C@H]1C(=O)OCc1ccccc1` the same measures were 0.1, 2070 M⁻¹ s⁻¹ and 206 M⁻¹ s⁻¹.
As for `CC(C)C[C@H](NC(=O)[C@@H]1O[C@@H]1C(=O)O)C(=O)N1CCC[C@H]1C(=O)O`, the Ratio in data set [1] is reported as 0.07. In addition, the kinact/Ki on papain (Carica papaya) stood at 30000 M⁻¹ s⁻¹; in the data set listed under Rattus norvegicus, 2200 M⁻¹ s⁻¹.
